Test results published in ChEMBL document CHEMBL3612059, “Synthesis of 1,2-benzisoxazole tethered 1,2,3-triazoles that exhibit anticancer activity in acute myeloid leukemia cell lines by inhibiting histone deacetylases, and inducing p21 and tubulin acetylation” (Bioorg Med Chem, 2015).
pIC50: −log10 of the molar value. Calls of active or inactive are those of the source. No cut-off for these calls is given here.

Tests used:
MOLM-14 [1] = test: Induction of apoptosis in human MOLM14 cells assessed as necrotic cells at 2.5 uM after 72 hrs by Annexin V-FITC/propidium iodide staining-based flow cytometric analysis (reference value: 1%); assay type: functional
Outline: (§1)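 100,000 cells per well treated with 2.5, 5.0 or 10 μM for 72 h. Washed in ice-cold Ca/Mg-free PBS, resuspended in 100 μl binding buffer, stained with 5 μl PI plus 3 μl annexin V-FITC for 15 min in the dark, then read immediately by flow cytometry. Quadrants scored as live, early apoptotic, late apoptotic and necrotic.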

MOLM-14 [2] = test: Induction of apoptosis in human MOLM14 cells assessed as necrotic cells at 5 uM after 72 hrs by Annexin V-FITC/propidium iodide staining-based flow cytometric analysis (reference value: 1%); assay type: functional; outline: as §1
MV4-11 [3] = test: Induction of apoptosis in human MV4-11 cells assessed as early apoptotic cells at 5 uM after 72 hrs by Annexin V-FITC/propidium iodide staining-based flow cytometric analysis (reference value: 7%); assay type: functional; outline: as §1
MV4-11 [4] = test: Induction of apoptosis in human MV4-11 cells assessed as late apoptotic cells at 5 uM after 72 hrs by Annexin V-FITC/propidium iodide staining-based flow cytometric analysis (reference value: 2%); assay type: functional; outline: as §1
[5] = molecular target: T1, Protein deacetylase HDAC6 (Homo sapiens) (UniProt Q9UBN7); test: Inhibition of HDAC6 in human MV4-11 cells assessed as increase in acetylation of tubulin at lysine 40 by Western blot analysis; assay type: cell-based
T1 sequence (whole entry): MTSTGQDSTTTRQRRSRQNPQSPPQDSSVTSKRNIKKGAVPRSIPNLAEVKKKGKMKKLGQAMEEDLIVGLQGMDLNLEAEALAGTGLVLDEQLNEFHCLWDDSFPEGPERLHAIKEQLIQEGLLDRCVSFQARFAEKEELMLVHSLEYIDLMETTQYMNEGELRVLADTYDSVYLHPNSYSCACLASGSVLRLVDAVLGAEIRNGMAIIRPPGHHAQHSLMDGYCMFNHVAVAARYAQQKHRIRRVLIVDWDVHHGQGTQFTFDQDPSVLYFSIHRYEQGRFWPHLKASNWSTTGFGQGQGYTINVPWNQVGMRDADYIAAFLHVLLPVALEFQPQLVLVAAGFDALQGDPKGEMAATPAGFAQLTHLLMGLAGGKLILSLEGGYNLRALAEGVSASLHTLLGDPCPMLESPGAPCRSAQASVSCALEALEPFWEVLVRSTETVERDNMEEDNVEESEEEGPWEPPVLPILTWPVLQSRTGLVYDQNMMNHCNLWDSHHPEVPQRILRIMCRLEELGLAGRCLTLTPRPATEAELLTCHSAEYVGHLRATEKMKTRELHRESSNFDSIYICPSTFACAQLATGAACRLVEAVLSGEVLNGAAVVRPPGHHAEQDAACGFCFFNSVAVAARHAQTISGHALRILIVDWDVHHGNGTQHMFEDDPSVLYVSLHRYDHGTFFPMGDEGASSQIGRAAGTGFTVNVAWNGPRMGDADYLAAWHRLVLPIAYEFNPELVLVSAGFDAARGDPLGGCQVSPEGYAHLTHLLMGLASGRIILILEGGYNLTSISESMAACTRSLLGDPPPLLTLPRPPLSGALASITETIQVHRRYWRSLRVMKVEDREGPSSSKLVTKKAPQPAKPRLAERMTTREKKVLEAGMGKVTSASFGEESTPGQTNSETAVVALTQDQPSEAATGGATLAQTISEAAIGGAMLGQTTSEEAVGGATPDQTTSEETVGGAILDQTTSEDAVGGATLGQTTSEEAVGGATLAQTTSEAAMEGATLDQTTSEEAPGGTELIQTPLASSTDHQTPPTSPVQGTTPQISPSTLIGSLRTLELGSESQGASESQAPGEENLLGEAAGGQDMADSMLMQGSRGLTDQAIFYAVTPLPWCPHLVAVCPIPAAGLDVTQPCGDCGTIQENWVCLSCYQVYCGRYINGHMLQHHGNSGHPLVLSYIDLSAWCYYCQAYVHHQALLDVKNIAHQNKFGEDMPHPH

MOLM-14 [6] = test: Cytotoxicity against human MOLM14 cells assessed as cell viability after 24 to 96 hrs by MTT assay; assay type: functional, cell-based
Outline: (§2)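 AML cells kept in RPMI with 10 % FBS and 1 % penicillin-streptomycin at 37 °C, 5 % CO₂, mycoplasma-screened. Seeded at 8,000 cells/well across a range of concentrations and read at several times up to 96 h. MTT added to 0.5 mg/ml final for 3 h at 37 °C, formazan dissolved in SDS-HCl, absorbance read at 570 nm. IC50 taken from the dose-response curves.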

MOLM-14 [7] = test: Cytotoxicity against human MOLM14 cells assessed as cell viability at 0.25 to 5 uM by MTT assay; assay type: functional, cell-based; outline: as §2
MV4-11 [8] = test: Cytotoxicity against human MV4-11 cells assessed as cell viability at 0.25 to 5 uM by MTT assay; assay type: functional, cell-based; outline: as §2
MV4-11 [9] = test: Cytotoxicity against human MV4-11 cells assessed as cell viability measured at 96 hrs by MTT assay; assay type: functional, cell-based; conditions: MV4-11, 96 h; outline: as §2
MOLM-14 [10] = test: Cell cycle arrest in human MOLM14 cells assessed as accumulation at G2/M phase after 72 hrs by propidium iodide staining-based flow cytometric analysis; assay type: functional
Outline: (§3)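 Cells in RPMI with 10 % FBS at 37 °C, 5 % CO₂; treated up to 72 h, washed in cold PBS, fixed in -20 °C-precooled 70 % ethanol at 4 °C. Stained with 50 µg/ml PI, 1 % Triton X-100 and 20 µg/ml RNase A in PBS, 30 min, 37 °C, dark. Cell-cycle phases read by flow cytometry; three independent experiments, mean ± SD.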

MV4-11 [11] = test: Cell cycle arrest in human MV4-11 cells assessed as accumulation at G2/M phase after 72 hrs by propidium iodide staining-based flow cytometric analysis; assay type: functional; outline: as §3
MOLM-14 [12] = test: Cell cycle arrest in human MOLM14 cells assessed as accumulation at sub-G1 phase after 72 hrs by propidium iodide staining-based flow cytometric analysis; assay type: functional; outline: as §3
MV4-11 [13] = test: Cell cycle arrest in human MV4-11 cells assessed as accumulation at sub-G1 phase after 72 hrs by propidium iodide staining-based flow cytometric analysis; assay type: functional; outline: as §3
MOLM-13 (Homo sapiens) [14] = test: Cytotoxicity against human MOLM13 cells assessed as cell viability after 24 to 96 hrs by MTT assay
MOLM-13 (Homo sapiens) [15] = test: Cytotoxicity against human MOLM13 cells assessed as cell viability measured at 96 hrs by MTT assay; conditions: MOLM-13, 96 h
MOLM-13 (Homo sapiens) [16] = test: Cell cycle arrest in human MOLM13 cells assessed as accumulation at sub-G1 phase after 72 hrs by propidium iodide staining-based flow cytometric analysis
MOLM-13 (Homo sapiens) [17] = test: Induction of apoptosis in human MOLM13 cells assessed as late apoptotic cells at 10 uM after 72 hrs by Annexin V-FITC/propidium iodide staining-based flow cytometric analysis (reference value: 7%)

inhibition [5]: Active
SMILES: c1ccc(Oc2ccc(-c3cn(-c4noc5ccccc45)nn3)cc2)cc1
Activity (MOLM-14 [1]): 2%
Activity (MOLM-14 [2]): 7%
Activity (MV4-11 [3]): 16%
Activity (MV4-11 [4]): 20%
Activity (MOLM-14 [6]): Dose-dependent effect
Activity (MOLM-14 [7]): Dose-dependent effect
Activity (MV4-11 [8]): Dose-dependent effect
pIC50 (MV4-11 [9]): 5.60
Activity (MOLM-14 [10]): Active
Activity (MV4-11 [11]): Active
Activity (MOLM-14 [12]): Active
Activity (MV4-11 [13]): Active
Activity (MOLM-13 (Homo sapiens) [14]): Dose-dependent effect
pIC50 (MOLM-13 (Homo sapiens) [15]): 6.00
Activity (MOLM-13 (Homo sapiens) [16]): Active
Activity (MOLM-13 (Homo sapiens) [17]): 35%
